In ChEMBL document CHEMBL1121956, “Potential antitumor agents. 37. Organophosphorus derivatives of 9-anilinoacridine” (1982):

Legend:
[1] = tested on: L1210; assay: Concentration for inhibiting the growth of L1210 cells by 50% over 3 days was determined; format: functional; conditions: Mus musculus, L1210, 72 h; read-out: ID50 (the source's name)
[2] = tested on: Nucleic Acid; assay: […] association constant for DNA binding to poly (dA.dT); format: nucleic-acid assay
Procedure, shortened: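 Association constant for binding to the synthetic polynucleotide poly(dA-dT). Measured by a method described in earlier work.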

[3] = tested on: P388; assay: Concentration for inhibiting the growth of P-388 cells by 50% over 3 days was determined; format: functional; conditions: Mus musculus, P388, 72 h; read-out: ID50 (the source's name)
Procedure, shortened: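 Cytotoxicity was measured against cultured murine leukemia cells, P-388 and L1210, over 3 days of continuous drug exposure. Culture and drug-addition conditions follow an earlier report. The value is the drug concentration that inhibits growth by 50% over the 3 days.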

[4] = tested on: P388; assay: Percentage increase in life span was measured for P-388 cells […] after intraperitoneal administration of a dose of 33 mg/kg; format: functional; conditions: Mus musculus, P388, ip
Procedure, shortened: (§1)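 Mice received 10⁶ P-388 leukemia cells ip. Drug in 0.1 mL of 30% aqueous ethanol was injected ip on days 1, 5 and 9. Doses ran from a toxic level downward at 0.67-fold intervals, with 6 mice per group and 20–30 controls. The percentage increase in mean survival time over controls was taken at the optimal dose. ILS below 20% was treated as nonsignificant.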

[5] = tested on: P388; assay: Percentage increase in life span was measured for P-388 cells […] after intraperitoneal administration of a dose of 110 mg/kg; format: functional; conditions: Mus musculus, P388, ip; procedure, shortened: as §1
[6] = tested on: P388; assay: Percentage increase in life span was measured for P-388 cells […] after intraperitoneal administration of a dose of 30 mg/kg; format: functional; conditions: Mus musculus, P388, ip; procedure, shortened: as §1
[7] = tested on: P388; assay: Percentage increase in life span was measured for P-388 cells […] after intraperitoneal administration of a dose of 250 mg/kg; format: functional; conditions: Mus musculus, P388, ip; procedure, shortened: as §1
[8] = tested on: P388; assay: Percentage increase in life span was measured for P-388 cells […] after intraperitoneal administration of a dose of 8.9 mg/kg; format: functional; conditions: Mus musculus, P388, ip; procedure, shortened: as §1
[9] = tested on: P388; assay: Percentage increase in life span was measured for P-388 cells […] after intraperitoneal administration of a dose of 150 mg/kg; format: functional; conditions: Mus musculus, P388, ip; procedure, shortened: as §1
[10] = tested on: P388; assay: Percentage increase in life span was measured for P-388 cells […] after intraperitoneal administration of a dose of 50 mg/kg; format: functional; conditions: Mus musculus, P388, ip; procedure, shortened: as §1
[11] = tested on: P388; assay: Percentage increase in life span was measured for P-388 cells […] after intraperitoneal administration of a dose of 330 mg/kg; format: functional; conditions: Mus musculus, P388, ip; procedure, shortened: as §1
[12] = tested on: P388; assay: Percentage increase in life span was measured for P-388 cells […] after intraperitoneal administration of a dose of 125 mg/kg; format: functional; conditions: Mus musculus, P388, ip; procedure, shortened: as §1
[13] = tested on: P388; assay: Percentage increase in life span was measured for P-388 cells […] after intraperitoneal administration of a dose of 65 mg/kg; format: functional; conditions: Mus musculus, P388, ip; procedure, shortened: as §1
[14] = tested on: P388; assay: Percentage increase in life span was measured for P-388 cells […] after intraperitoneal administration of a dose of 66 mg/kg; format: functional; conditions: Mus musculus, P388, ip; procedure, shortened: as §1
[15] = tested on: P388; assay: animal or person; conditions: Mus musculus, P388, ip
[16] = tested on: P388; assay: Percentage increase in life span was measured for P-388 cells […] after intraperitoneal administration of a dose of 190 mg/kg; format: functional; conditions: Mus musculus, P388, ip; procedure, shortened: as §1

Question: For `COP(=O)(Nc1ccc(Nc2c3ccccc3nc3ccccc23)cc1)OC`, which IC50 [1] is on record?
Answer: Its IC50 is 0.015 µM.

Question: What about the Log K [2] of the same molecule?
Answer: Its Log K is 6.26.

Question: What about the IC50 [3] of the same molecule?
Answer: Its IC50 is 0.01 µM.

Question: And the ILS at 33 mg/kg [4]?
Answer: Its ILS at 33 mg/kg is 74%.

Question: How did the ILS at 110 mg/kg [5] turn out when `CCOP(=O)(Nc1ccc(Nc2c3ccccc3nc3ccccc23)cc1)OCC` was run?
Answer: The ILS at 110 mg/kg was 28%.

Question: What about the IC50 [1] of the same molecule?
Answer: The IC50 was 0.23 µM.

Question: And the Log K [2]?
Answer: Its Log K is 6.47.

Question: What about the IC50 [3] of the same molecule?
Answer: Its IC50 is 0.2 µM.

Question: For `O=P1(Nc2ccc(Nc3c4ccccc4nc4ccccc34)cc2)OCCCO1`, which IC50 [1] is on record?
Answer: The IC50 was 0.11 µM.

Question: What about the Log K [2] of the same molecule?
Answer: The Log K was 6.78.

Question: What about the IC50 [3] of the same molecule?
Answer: Its IC50 is 0.05 µM.

Question: What about the ILS at 30 mg/kg [6] of the same molecule?
Answer: The ILS at 30 mg/kg was 47%.

Question: For `O=P1(Nc2ccc(Nc3c4ccccc4nc4ccccc34)cc2)OCCO1`, which IC50 [1] is on record?
Answer: The IC50 was 0.18 µM.

Question: And the Log K [2]?
Answer: Its Log K is 6.52.

Question: What about the IC50 [3] of the same molecule?
Answer: The IC50 was 0.11 µM.

Question: What about the ILS at 30 mg/kg [6] of the same molecule?
Answer: Its ILS at 30 mg/kg is 54%.

Question: With `COP(=O)(Nc1cccc(Nc2c3ccccc3nc3ccccc23)c1)OC` as the molecule, how does the IC50 [1] read?
Answer: The IC50 was 1.8 µM.

Question: What about the Log K [2] of the same molecule?
Answer: Its Log K is 5.66.

Question: What about the ILS at 250 mg/kg [7] of the same molecule?
Answer: Its ILS at 250 mg/kg is 34%.

Question: And the IC50 [3]?
Answer: Its IC50 is 1.4 µM.

Question: Which results are given for `COC(=O)Nc1ccc(Nc2c3ccccc3nc3ccccc23)cc1`?
Answer: IC50 [1]: 0.06 µM; IC50 [3]: 0.026 µM; ILS at 30 mg/kg [6]: 98%

Question: Which results are given for `CNC(=O)Nc1ccc(Nc2c3ccccc3nc3ccccc23)cc1`?
Answer: IC50 [1]: 0.1 µM; IC50 [3]: 0.086 µM; ILS at 30 mg/kg [6]: 53%

Question: How did the IC50 [1] turn out when `COc1cc(NP(=O)(OC)OC)ccc1Nc1c2ccccc2nc2ccccc12` was run?
Answer: Its IC50 is 0.07 µM.

Question: What about the Log K [2] of the same molecule?
Answer: Its Log K is 5.64.

Question: And the ILS at 8.9 mg/kg [8]?
Answer: Its ILS at 8.9 mg/kg is 67%.

Question: What about the IC50 [3] of the same molecule?
Answer: Its IC50 is 0.036 µM.

Question: Which results are given for `NP(=O)(O)Nc1ccc(Nc2c3ccccc3nc3ccccc23)cc1`?
Answer: IC50 [1]: 1.8 µM; Log K [2]: 4.83; IC50 [3]: 2.8 µM

Question: With `CS(=O)(=O)Nc1ccc(Nc2c3ccccc3nc3ccccc23)cc1` as the molecule, how does the IC50 [1] read?
Answer: Its IC50 is 0.035 µM.

Question: And the IC50 [3]?
Answer: Its IC50 is 0.04 µM.

Question: And the ILS at 150 mg/kg [9]?
Answer: Its ILS at 150 mg/kg is 93%.

Question: Which results are given for `CN(C)P(=O)(Nc1ccc(Nc2c3ccccc3nc3ccccc23)cc1)N(C)C`?
Answer: IC50 [1]: 1.5 µM; Log K [2]: 6.08; ILS at 50 mg/kg [10]: 29%; IC50 [3]: 1.3 µM

Question: What does the source list for `CC(=O)Nc1ccc(Nc2c3ccccc3nc3ccccc23)cc1`?
Answer: IC50 [1]: 0.1 µM; IC50 [3]: 0.054 µM; ILS at 30 mg/kg [6]: 57%

Question: What does the source list for `COP(=O)(O)Nc1ccc(Nc2c3ccccc3nc3ccccc23)cc1`?
Answer: IC50 [1]: 2 µM; Log K [2]: 5.37; IC50 [3]: 4 µM

Question: For `CS(=O)(=O)Cc1ccc(Nc2c3ccccc3nc3ccccc23)cc1`, which IC50 [1] is on record?
Answer: Its IC50 is 0.25 µM.

Question: What about the Log K [2] of the same molecule?
Answer: The Log K was 5.76.

Question: What about the ILS at 330 mg/kg [11] of the same molecule?
Answer: Its ILS at 330 mg/kg is 49%.

Question: And the IC50 [3]?
Answer: The IC50 was 0.27 µM.

Question: Which IC50 [1] does the source give for `COP(=O)(Cc1ccc(Nc2c3ccccc3nc3ccccc23)cc1)OC` here?
Answer: The IC50 was 0.67 µM.

Question: And the Log K [2]?
Answer: Its Log K is 5.67.

Question: What about the IC50 [3] of the same molecule?
Answer: Its IC50 is 1.4 µM.

Question: And the ILS at 125 mg/kg [12]?
Answer: The ILS at 125 mg/kg was 2%.

Question: For `CNP(=O)(NC)Nc1ccc(Nc2c3ccccc3nc3ccccc23)cc1`, which IC50 [1] is on record?
Answer: The IC50 was 2.5 µM.

Question: What about the Log K [2] of the same molecule?
Answer: Its Log K is 6.84.

Question: And the ILS at 50 mg/kg [10]?
Answer: Its ILS at 50 mg/kg is 11%.

Question: What about the IC50 [3] of the same molecule?
Answer: The IC50 was 2 µM.

Question: Which results are given for `CP(C)(=O)Nc1ccc(Nc2c3ccccc3nc3ccccc23)cc1`?
Answer: IC50 [1]: 1.3 µM; Log K [2]: 6.81; ILS at 65 mg/kg [13]: 18%; IC50 [3]: 1 µM

Question: Which results are given for `CS(=O)(=O)Nc1cccc(Nc2c3ccccc3nc3ccccc23)c1`?
Answer: IC50 [1]: 0.11 µM; IC50 [3]: 0.09 µM; ILS at 66 mg/kg [14]: 53%

Question: `O=P1(Nc2ccc(Nc3c4ccccc4nc4ccccc34)cc2)NCCCO1` (stereo unspecified) was tested. Which IC50 [1] did it give?
Answer: Its IC50 is 0.8 µM.

Question: And the Log K [2]?
Answer: Its Log K is 6.58.

Question: What about the ILS at 50 mg/kg [10] of the same molecule?
Answer: Its ILS at 50 mg/kg is 9%.

Question: And the IC50 [3]?
Answer: The IC50 was 0.45 µM.

Question: Which ILS at 13.3 mg/kg [15] does the source give for `COc1cc(NS(C)(=O)=O)ccc1Nc1c2ccccc2nc2ccccc12` [AMSACRINE] here?
Answer: Its ILS at 13.3 mg/kg is 78%.

Question: And the Log K [2]?
Answer: The Log K was 5.57.

Question: What about the IC50 [3] of the same molecule?
Answer: The IC50 was 0.03 µM.

Question: How did the IC50 [1] turn out when `COP(=O)(NC(=O)c1ccc(Nc2c3ccccc3nc3ccccc23)cc1)OC` was run?
Answer: The IC50 was > 0.035 µM.

Question: What about the ILS at 190 mg/kg [16] of the same molecule?
Answer: The ILS at 190 mg/kg was 12%.

Question: What about the Log K [2] of the same molecule?
Answer: Its Log K is 5.56.

Question: And the IC50 [3]?
Answer: Its IC50 is 4.8 µM.
